Reference: ChEMBL document CHEMBL4152188, “Design, synthesis and biological evaluation of C(4) substituted monobactams as antibacterial agents against multidrug-resistant Gram-negative bacteria” (Eur J Med Chem, 2018)
≈ marks a conversion by molar mass, not a printed value.

What was measured:
Type in all cases: functional
Escherichia coli [1] = assay: Antibacterial activity against extended-spectrum beta-lactamase producing Escherichia coli isolate 212648 after 18 hrs by CLSI broth microdilution method; settings: isolate 212648, 18 h
Escherichia coli [2] = assay: Antibacterial activity against Escherichia coli isolate 210737 after 18 hrs by CLSI broth microdilution method; settings: isolate 210737, 18 h
Escherichia coli [3] = assay: Antibacterial activity against extended-spectrum beta-lactamase producing Escherichia coli isolate 208687 after 18 hrs by CLSI broth microdilution method; settings: isolate 208687, 18 h
Escherichia coli [4] = assay: Antibacterial activity against extended-spectrum beta-lactamase producing Escherichia coli isolate 208687 after 18 hrs in presence of BPL by CLSI broth microdilution method; settings: isolate 208687, 18 h
Outline: (§1)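 CLSI broth microdilution against clinical isolates (ESBL E. coli, KPC-2 MDR K. pneumoniae, IMP-4 MDR P. aeruginosa; five per species). Iron limitation: Mueller-Hinton broth supplemented with 16 mg/liter 2,2'-bipyridyl to complex iron and induce iron uptake systems. Read-out: MIC.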

Escherichia coli [5] = assay: Antibacterial activity against Escherichia coli isolate 210737 after 18 hrs in presence of BPL by CLSI broth microdilution method; settings: isolate 210737, 18 h; outline: as §1
Escherichia coli [6] = assay: Antibacterial activity against extended-spectrum beta-lactamase producing Escherichia coli isolate 212648 after 18 hrs in presence of BPL by CLSI broth microdilution method; settings: isolate 212648, 18 h; outline: as §1
Escherichia coli [7] = assay: Antibacterial activity against extended-spectrum beta-lactamase producing Escherichia coli isolate 209285 after 18 hrs by CLSI broth microdilution method; settings: isolate 209285, 18 h
Escherichia coli [8] = assay: Antibacterial activity against extended-spectrum beta-lactamase producing Escherichia coli isolate 209285 after 18 hrs in presence of BPL by CLSI broth microdilution method; settings: isolate 209285, 18 h; outline: as §1
Escherichia coli [9] = assay: Antibacterial activity against extended-spectrum beta-lactamase producing Escherichia coli isolate 106342 after 18 hrs by CLSI broth microdilution method; settings: isolate 106342, 18 h
Escherichia coli [10] = assay: Antibacterial activity against extended-spectrum beta-lactamase producing Escherichia coli isolate 106342 after 18 hrs in presence of BPL by CLSI broth microdilution method; settings: isolate 106342, 18 h; outline: as §1
Klebsiella pneumoniae [11] = assay: Antibacterial activity against KPC-2 producing Klebsiella pneumoniae isolate 212423 after 18 hrs by CLSI broth microdilution method; settings: isolate 212423, 18 h
Klebsiella pneumoniae [12] = assay: Antibacterial activity against KPC-2 producing Klebsiella pneumoniae isolate 212423 after 18 hrs in presence of BPL by CLSI broth microdilution method; settings: isolate 212423, 18 h; outline: as §1
Klebsiella pneumoniae [13] = assay: Selectivity index, ratio of MIC for against KPC-2 producing Klebsiella pneumoniae isolate 212423 to MIC for against KPC-2 producing Klebsiella pneumoniae isolate 212423 in presence of BPL
Klebsiella pneumoniae [14] = assay: Antibacterial activity against KPC-2 producing Klebsiella pneumoniae isolate 209632 after 18 hrs by CLSI broth microdilution method; settings: isolate 209632, 18 h
Klebsiella pneumoniae [15] = assay: Antibacterial activity against KPC-2 producing Klebsiella pneumoniae isolate 209632 after 18 hrs in presence of BPL by CLSI broth microdilution method; settings: isolate 209632, 18 h; outline: as §1
Klebsiella pneumoniae [16] = assay: Selectivity index, ratio of MIC for against KPC-2 producing Klebsiella pneumoniae isolate 209632 to MIC for against KPC-2 producing Klebsiella pneumoniae isolate 209632 in presence of BPL
Klebsiella pneumoniae [17] = assay: Antibacterial activity against KPC-2 producing Klebsiella pneumoniae isolate 209735 after 18 hrs by CLSI broth microdilution method; settings: isolate 209735, 18 h
Klebsiella pneumoniae [18] = assay: Antibacterial activity against KPC-2 producing Klebsiella pneumoniae isolate 209735 after 18 hrs in presence of BPL by CLSI broth microdilution method; settings: isolate 209735, 18 h; outline: as §1
Klebsiella pneumoniae [19] = assay: Selectivity index, ratio of MIC for against KPC-2 producing Klebsiella pneumoniae isolate 209735 to MIC for against KPC-2 producing Klebsiella pneumoniae isolate 209735 in presence of BPL
Klebsiella pneumoniae [20] = assay: Antibacterial activity against KPC-2 producing Klebsiella pneumoniae isolate 212232 after 18 hrs by CLSI broth microdilution method; settings: isolate 212232, 18 h
Klebsiella pneumoniae [21] = assay: Antibacterial activity against KPC-2 producing Klebsiella pneumoniae isolate 212232 after 18 hrs in presence of BPL by CLSI broth microdilution method; settings: isolate 212232, 18 h; outline: as §1
Klebsiella pneumoniae [22] = assay: Selectivity index, ratio of MIC for against KPC-2 producing Klebsiella pneumoniae isolate 212232 to MIC for against KPC-2 producing Klebsiella pneumoniae isolate 212232 in presence of BPL
Klebsiella pneumoniae [23] = assay: Antibacterial activity against KPC-2 producing Klebsiella pneumoniae isolate 212229 after 18 hrs by CLSI broth microdilution method; settings: isolate 212229, 18 h
Klebsiella pneumoniae [24] = assay: Antibacterial activity against KPC-2 producing Klebsiella pneumoniae isolate 212229 after 18 hrs in presence of BPL by CLSI broth microdilution method; settings: isolate 212229, 18 h; outline: as §1
Klebsiella pneumoniae [25] = assay: Selectivity index, ratio of MIC for against KPC-2 producing Klebsiella pneumoniae isolate 212229 to MIC for against KPC-2 producing Klebsiella pneumoniae isolate 212229 in presence of BPL
Pseudomonas aeruginosa [26] = assay: Antibacterial activity against IMP-4 producing Pseudomonas aeruginosa isolate 212886 after 18 hrs by CLSI broth microdilution method; settings: isolate 212886, 18 h
Pseudomonas aeruginosa [27] = assay: Antibacterial activity against IMP-4 producing Pseudomonas aeruginosa isolate 212886 after 18 hrs in presence of BPL by CLSI broth microdilution method; settings: isolate 212886, 18 h; outline: as §1
Pseudomonas aeruginosa [28] = assay: Antibacterial activity against IMP-4 producing Pseudomonas aeruginosa isolate 209471 after 18 hrs by CLSI broth microdilution method; settings: isolate 209471, 18 h
Pseudomonas aeruginosa [29] = assay: Antibacterial activity against IMP-4 producing Pseudomonas aeruginosa isolate 209471 after 18 hrs in presence of BPL by CLSI broth microdilution method; settings: isolate 209471, 18 h; outline: as §1
Pseudomonas aeruginosa [30] = assay: Antibacterial activity against IMP-4 producing Pseudomonas aeruginosa isolate 208247 after 18 hrs by CLSI broth microdilution method; settings: isolate 208247, 18 h
Pseudomonas aeruginosa [31] = assay: Antibacterial activity against IMP-4 producing Pseudomonas aeruginosa isolate 208247 after 18 hrs in presence of BPL by CLSI broth microdilution method; settings: isolate 208247, 18 h; outline: as §1
Pseudomonas aeruginosa [32] = assay: Antibacterial activity against IMP-4 producing Pseudomonas aeruginosa isolate 209321 after 18 hrs by CLSI broth microdilution method; settings: isolate 209321, 18 h
Pseudomonas aeruginosa [33] = assay: Antibacterial activity against IMP-4 producing Pseudomonas aeruginosa isolate 209321 after 18 hrs in presence of BPL by CLSI broth microdilution method; settings: isolate 209321, 18 h; outline: as §1
Pseudomonas aeruginosa [34] = assay: Antibacterial activity against IMP-4 producing Pseudomonas aeruginosa isolate 207272 after 18 hrs by CLSI broth microdilution method; settings: isolate 207272, 18 h
Pseudomonas aeruginosa [35] = assay: Antibacterial activity against IMP-4 producing Pseudomonas aeruginosa isolate 207272 after 18 hrs in presence of BPL by CLSI broth microdilution method; settings: isolate 207272, 18 h; outline: as §1
Escherichia coli [36] = assay: Selectivity index, ratio of MIC for against extended-spectrum beta-lactamase producing Escherichia coli isolate 208687 to MIC for extended-spectrum beta-lactamase producing Escherichia coli isolate 208687 in presence of BPL
Escherichia coli [37] = assay: Selectivity index, ratio of MIC for against Escherichia coli isolate 210737 to MIC for Escherichia coli isolate 210737 in presence of BPL
Escherichia coli [38] = assay: Selectivity index, ratio of MIC for against extended-spectrum beta-lactamase producing Escherichia coli isolate 212648 to MIC for extended-spectrum beta-lactamase producing Escherichia coli isolate 212648 in presence of BPL
Escherichia coli [39] = assay: Selectivity index, ratio of MIC for against extended-spectrum beta-lactamase producing Escherichia coli isolate 209285 to MIC for extended-spectrum beta-lactamase producing Escherichia coli isolate 209285 in presence of BPL
Escherichia coli [40] = assay: Selectivity index, ratio of MIC for against extended-spectrum beta-lactamase producing Escherichia coli isolate 106342 to MIC for extended-spectrum beta-lactamase producing Escherichia coli isolate 106342 in presence of BPL

## CC(C)C(O/N=C(\C(=O)NC1C(=O)N(S(=O)(=O)O)C1(CF)CF)c1csc(N)n1)c1cc(=O)c(O)cn1O (stereo not given)
Escherichia coli [1]
  MIC: > 64 µg/mL
Escherichia coli [2]
  MIC: > 64 µg/mL
Escherichia coli [3]
  MIC: > 64 µg/mL
Escherichia coli [4]
  MIC: > 64 µg/mL
Escherichia coli [5]
  MIC: > 64 µg/mL
Escherichia coli [6]
  MIC: > 64 µg/mL
Escherichia coli [7]
  MIC: > 64 µg/mL
Escherichia coli [8]
  MIC: > 64 µg/mL
Escherichia coli [9]
  MIC: > 64 µg/mL
Escherichia coli [10]
  MIC: > 64 µg/mL
Klebsiella pneumoniae [11]
  MIC: > 64 µg/mL
Klebsiella pneumoniae [12]
  MIC: > 64 µg/mL
Klebsiella pneumoniae [13]
  Selectivity Index: 8
Klebsiella pneumoniae [14]
  MIC: > 64 µg/mL
Klebsiella pneumoniae [15]
  MIC: > 64 µg/mL
Klebsiella pneumoniae [16]
  Selectivity Index: 8
Klebsiella pneumoniae [17]
  MIC: > 64 µg/mL
Klebsiella pneumoniae [18]
  MIC: > 64 µg/mL
Klebsiella pneumoniae [19]
  Selectivity Index: 8
Klebsiella pneumoniae [20]
  MIC: 32 µg/mL (≈ 55.1 µM)
Klebsiella pneumoniae [21]
  MIC: 4 µg/mL
Klebsiella pneumoniae [22]
  Selectivity Index: 8
Klebsiella pneumoniae [23]
  MIC: > 64 µg/mL
Klebsiella pneumoniae [24]
  MIC: > 64 µg/mL
Klebsiella pneumoniae [25]
  Selectivity Index: 8
Pseudomonas aeruginosa [26]
  MIC: > 64 µg/mL
Pseudomonas aeruginosa [27]
  MIC: > 64 µg/mL
Pseudomonas aeruginosa [28]
  MIC: > 64 µg/mL
Pseudomonas aeruginosa [29]
  MIC: > 64 µg/mL
Pseudomonas aeruginosa [30]
  MIC: > 64 µg/mL
Pseudomonas aeruginosa [31]
  MIC: 64 µg/mL
Pseudomonas aeruginosa [32]
  MIC: > 64 µg/mL
Pseudomonas aeruginosa [33]
  MIC: > 64 µg/mL
Pseudomonas aeruginosa [34]
  MIC: > 64 µg/mL
Pseudomonas aeruginosa [35]
  MIC: > 64 µg/mL

## CC(C)C(O/N=C(\C(=O)NC1C(=O)N(S(=O)(=O)O)C12CCOCC2)c1csc(N)n1)c1cc(=O)c(O)cn1O (stereo not given)
Escherichia coli [1]
  MIC: 8 µg/mL (≈ 13.6 µM)
Escherichia coli [36]
  Selectivity Index: 4
Escherichia coli [2]
  MIC: 1 µg/mL (≈ 1.7 µM)
Escherichia coli [3]
  MIC: 4 µg/mL (≈ 6.82 µM)
Escherichia coli [4]
  MIC: 1 µg/mL
Escherichia coli [5]
  MIC: 1 µg/mL
Escherichia coli [37]
  Selectivity Index: 1
Escherichia coli [6]
  MIC: 2 µg/mL
Escherichia coli [38]
  Selectivity Index: 4
Escherichia coli [7]
  MIC: 16 µg/mL (≈ 27.3 µM)
Escherichia coli [8]
  MIC: 8 µg/mL
Escherichia coli [39]
  Selectivity Index: 2
Escherichia coli [9]
  MIC: 8 µg/mL (≈ 13.6 µM)
Escherichia coli [10]
  MIC: 4 µg/mL
Escherichia coli [40]
  Selectivity Index: 2
Klebsiella pneumoniae [11]
  MIC: 4 µg/mL (≈ 6.82 µM)
Klebsiella pneumoniae [12]
  MIC: 2 µg/mL
Klebsiella pneumoniae [13]
  Selectivity Index: 2
Klebsiella pneumoniae [14]
  MIC: 4 µg/mL (≈ 6.82 µM)
Klebsiella pneumoniae [15]
  MIC: 1 µg/mL
Klebsiella pneumoniae [16]
  Selectivity Index: 4
Klebsiella pneumoniae [17]
  MIC: 4 µg/mL (≈ 6.82 µM)
Klebsiella pneumoniae [18]
  MIC: 1 µg/mL
Klebsiella pneumoniae [19]
  Selectivity Index: 4
Klebsiella pneumoniae [20]
  MIC: 2 µg/mL (≈ 3.41 µM)
Klebsiella pneumoniae [21]
  MIC: 0.06 µg/mL
Klebsiella pneumoniae [22]
  Selectivity Index: 32
Klebsiella pneumoniae [23]
  MIC: 8 µg/mL (≈ 13.6 µM)
Klebsiella pneumoniae [24]
  MIC: 1 µg/mL
Klebsiella pneumoniae [25]
  Selectivity Index: 8
Pseudomonas aeruginosa [26]
  MIC: > 64 µg/mL
Pseudomonas aeruginosa [27]
  MIC: > 64 µg/mL
Pseudomonas aeruginosa [28]
  MIC: > 64 µg/mL
Pseudomonas aeruginosa [29]
  MIC: > 64 µg/mL
Pseudomonas aeruginosa [30]
  MIC: > 64 µg/mL
Pseudomonas aeruginosa [31]
  MIC: 64 µg/mL
Pseudomonas aeruginosa [32]
  MIC: > 64 µg/mL
Pseudomonas aeruginosa [33]
  MIC: > 64 µg/mL
Pseudomonas aeruginosa [34]
  MIC: > 64 µg/mL
Pseudomonas aeruginosa [35]
  MIC: 64 µg/mL
